L major viab: reduces viability of Leishmania major promastigotes | 200,000 tested, 9% active | resazurin fluorescence viability | inhibition, % at 10 µM; in the data active = inhibition above about 50%;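 also: promastigotes grown with compound for 44 hours at 28 °C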
RAM network inh: yeast RAM network inhibition; S. cerevisiae dse1pr::URA3 reporter, 5-FOA growth OD615, 2 d; analog-sensitive cbk1-as2 kinase mutant strain; inhibition, % at 50 µM; 190,000 tested, 1.8% active; AID 868;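 active = inhibition above a set limit, 3 SD over mean compound inhibition, cut at about 8.4% in these data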;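 also: 0% = DMSO-only wells with no growth and 100% = 10 µM 1-NA-PP1 full growth; inhibition rescues growth on 5-FOA so higher OD means more RAM inhibition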
WT yeast gro inh: growth inhibition of WT yeast, mitochondrial fusion screen. AID 1362. 190,000 tested, 2.1% active. mitochondrial fusion phenotypic screen, WT strain. inhibition, % at 10 µM; in the data active = inhibition above about 58%; tested in S. cerevisiae
ABCG2 inh: inhibitors of human ABCG2 transporter, ABCB1 counter-screen; Q9UNQ0; IgMXP3 cells, JC-1 efflux, flow cytometry; inhibition, % at 6.6 µM; 190,000 tested, 0.1% active;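 active = inhibition above 80%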;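 also: 0% = DMSO and 100% = nicardipine control wells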
Target sequence (Q9UNQ0 whole entry, looked up): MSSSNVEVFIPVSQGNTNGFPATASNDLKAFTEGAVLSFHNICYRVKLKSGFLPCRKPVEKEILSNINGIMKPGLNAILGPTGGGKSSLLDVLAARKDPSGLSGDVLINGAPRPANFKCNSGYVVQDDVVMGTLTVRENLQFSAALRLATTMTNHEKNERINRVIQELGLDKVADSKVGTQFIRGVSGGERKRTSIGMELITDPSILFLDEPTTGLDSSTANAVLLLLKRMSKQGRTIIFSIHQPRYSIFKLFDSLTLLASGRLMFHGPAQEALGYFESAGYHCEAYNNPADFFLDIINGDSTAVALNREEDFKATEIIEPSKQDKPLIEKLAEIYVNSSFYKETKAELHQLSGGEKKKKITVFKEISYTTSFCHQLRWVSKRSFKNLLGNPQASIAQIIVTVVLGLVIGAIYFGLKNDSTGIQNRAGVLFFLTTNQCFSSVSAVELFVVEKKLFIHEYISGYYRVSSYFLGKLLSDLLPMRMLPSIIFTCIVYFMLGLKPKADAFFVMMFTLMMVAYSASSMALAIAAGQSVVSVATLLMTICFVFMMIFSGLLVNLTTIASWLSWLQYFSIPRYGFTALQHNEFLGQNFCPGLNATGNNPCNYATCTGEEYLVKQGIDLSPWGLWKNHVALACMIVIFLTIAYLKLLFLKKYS
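test system = two drug-resistant human cell lines, ABCG2 and ABCB1 | amount = 3 million cells/mL final, two lines in 1:1 ratio | reagent = JC-1 transporter substrate | doses = one concentration, 6.6 µM final | incubation = 10 min at 25 °C | signal = flow cytometric JC-1 green MFI at 530 nm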
ABCB1 block: human ABCB1 inhibition, ABCG2 as counter-screen; P08183; CCRF-Adr cells, JC-1 efflux, flow cytometry; inhibition, % at 6.6 µM; 190,000 tested, 0.067% active; in the data active = inhibition above about 40%;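 also: 0% = vehicle and 100% = reference inhibitor; higher value means more JC-1 retained so stronger ABCB1 efflux block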
RAM efflux-def: RAM network inhibition, efflux-deficient strain. S. cerevisiae efflux-deficient reporter strain, 5-FOA growth OD615, 2 days. max inhibition, %. 1,200 tested, under 10 active. shares compounds with RAM network inh; call rule not given here;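 also: plate controls were vehicle for no effect and reference inhibitor for full effect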
* = called active by the depositor; . = not tested or not shown. In the library only some 12% were active in any assay of this set; here they are far more common.

SMILES	L major viab	RAM network inh	WT yeast gro inh	ABCG2 inh	ABCB1 block	RAM efflux-def
Cc1cc(C)c(OCCNC(=O)c2ccccc2Sc2ccccc2C#N)c(C)c1	99.5*	19.7*	24.5	20.9	1.8	4.6
CSc1nnc(C)c(=O)n1COC(=O)/C=C/c1ccccc1	4.3	1.4	0.5	1.5	0.9	.
O=C(O)CCCCn1c(SCc2cc(=O)n3cc(Cl)ccc3n2)nc2ccsc2c1=O	-2.1	5.1	-9.9	12.9	1.9	.
O=S(=O)(Nc1nc2ccccc2nc1Nc1ccc2c(c1)OCCO2)c1cccs1	53.2*	11.5*	32.3	0.4	-0.1	1.2
O=C(COc1ccccc1Cl)Nc1cc(Cl)ccc1Oc1ccccc1	-5.1	13.8*	-10.2	2.4	0.1	3.9
O=C(NCc1ccccc1)/C(=C/c1ccc(OC(F)F)cc1)c1ccccc1	46.3	12.0*	62.8*	35.5	-1.6	1.7
COc1ccc(OC)c(S(=O)(=O)Nc2ccc(O)c(Sc3ncn[nH]3)c2)c1	-0.6	-0.5	-11.5	-2.2	-0.5	.
O=C(NCCN1CCOCC1)c1cc2cc(Cl)cc(Cl)c2oc1=O	-7.8	.	.	.	.	.
CC1CCCCN1C(=O)Cn1cc(C=O)c2ccccc21 (stereo not drawn)	-5.7	0.0	-7.7	0.0	0.0	.
O=C(c1cc(COc2ccc(F)cc2Cl)on1)N1CCCC(c2ccccc2)C1 (stereo not drawn)	-0.8	13.1*	37.8	5.6	1.7	3.6
Clc1ccc(-c2csc(N3CCC(c4ccccc4)C3)n2)cc1 (stereo not drawn)	-3.9	13.5*	-3.7	0.6	0.1	6.6
O=C(NC1CC2CCCC(C1)N2C(=S)NCCc1ccccc1)C1CC1 (stereo not drawn)	-6.9	-0.2	-11.2	1.9	1.0	.
Cc1ccc(-c2cccc(OC(=O)c3ccccc3F)c2)cc1	1.1	14.5*	-9.8	2.2	0.8	2.9
O=C(C1CC1)N1CCc2cc(S(=O)(=O)N3CCOCC3)ccc21	-3.5	1.9	-8.1	4.4	0.6	.
CC(C)COc1ccc(/C=C2/Sc3ccccc3C2=O)cc1	-3.6	20.9*	13.6	-0.8	0.5	6.9
COC(=O)c1c(NC(=O)c2ccc(C)cc2)sc(Cc2ccccc2)c1C	-4.4	13.8*	-0.5	20.0	0.6	3.9
CCCOc1ccc(CC(=O)NNC(=S)Nc2ccccc2)cc1Br	22.9	15.2*	44.3	-3.0	-1.3	2.4
Cn1c(=O)c2c(ncn2CC(=O)OCC(=O)NC(c2ccccc2)c2ccccc2)n(C)c1=O	-7.7	13.8*	16.5	2.8	0.0	1.0
CCCn1c(=O)n(N)c2ccccc21	-7.5	1.6	-0.8	4.8	0.7	.
Cn1nc(C(F)(F)F)c(/C=N/OC(=O)c2ccccc2Cl)c1SCc1ccc(Cl)cc1	0.3	16.4*	-3.6	0.7	-0.2	2.6
Cc1ccc(S(=O)(=O)N2CCCOC2CNC(=O)C(=O)NC2CCCCC2)cc1 (stereo not drawn)	9.0	2.6	-2.6	-0.1	0.7	.
Cc1ccc(S(=O)(=O)N2c3cc(C)ccc3OCC2C(C)(C)C)cc1 (stereo not drawn)	1.1	12.7*	68.8*	0.6	0.3	3.9
CCOc1ccc(S(=O)(=O)Nc2nc3ccc(OC)cc3s2)cc1	0.5	12.2*	-7.8	0.2	0.1	2.6
N#C/C(=C/c1ccc(C(=O)O)cc1)C(=O)NCc1ccccc1	-4.0	1.2	2.0	6.0	-0.2	.
Cc1ccccc1OCC(O)Cn1c2ccccc2c2ccccc21 (stereo not drawn)	91.2*	12.6*	20.3	4.8	0.8	5.6
SMILES	L major viab	RAM network inh	WT yeast gro inh	ABCG2 inh	ABCB1 block	RAM efflux-def
Cc1ccccc1OCC(=O)OCC(=O)c1ccc(OCc2ccccc2)cc1	20.9	11.9*	23.8	5.3	0.1	4.5
Cc1cc(OCc2nnc(SCC(=O)OC3CCCCC3)o2)ccc1Cl	4.3	11.7*	8.6	6.8	0.5	2.3
Cc1ccc(-n2nc(C)cc2Nc2ncc(Cl)cc2Cl)cc1	3.1	0.2	73.7	14.9	0.9	.
COc1ccc(Cn2nnnc2C(C(C)C)N(Cc2ccco2)Cc2cccs2)cc1 (stereo not drawn)	77.5*	12.1*	1.8	3.2	1.3	3.6
CC(C)S(=O)(=O)C1=NSC2=NC(=O)/C(=C\c3ccc(-c4ccccc4)o3)C(=N)N21	39.7	14.1*	17.1	-6.5	-0.9	4.2
O=C(CCC(=O)c1ccc(Oc2ccccc2)cc1)Nc1cccc(Cl)c1Cl	-4.6	14.1*	2.6	1.4	0.7	2.7
CC(C)CCn1c(=O)c2ccccc2n2c(CN3CCOCC3)nnc12	1.3	-0.1	-1.7	5.6	1.2	.
CCCCCc1c2c(cc(O)c1C(=O)O)OC(=O)c1c(cc(OC)cc1C(=O)CCCC)O2	-21.2	13.3*	4.3	-2.6	-1.6	3.1
COc1ccc(CC(=O)Nc2nnc(C(C)(C)C)s2)cc1OC	-6.5	1.6	2.2	7.3	0.9	.
CC1(C)CC(C(CCN(Cc2ccccc2)C(=O)c2ccco2)c2ccc(F)cc2)CCO1 (stereo not drawn)	38.0	11.9*	74.5*	-2.3	3.8	3.2
CCN1CCN(c2cc(C)c3cc(NC(=S)N4CCN(c5ccc(F)cc5)CC4)ccc3n2)CC1	37.9	1.4	28.3	4.5	1.1	.
COc1cccc(NC(=O)C2CC(=O)N(C)C(=Nc3cccc(F)c3)S2)c1 (stereo not drawn)	20.7	19.5*	-4.0	3.0	0.5	1.1
CCOc1cccc(-c2csc(C3COc4ccccc4O3)n2)c1 (stereo not drawn)	-5.1	15.0*	3.2	-1.4	-0.4	3.2
Cc1cc(NC(=O)CCSc2ccccc2)ccc1Br	6.8	13.9*	34.4	12.2	-0.1	1.9
COc1ccc(C2CC(c3ccccc3)=NN2c2ccc(/C=N/NC(=O)c3ccncc3)cc2)cc1 (stereo not drawn)	16.3	12.8*	19.6	5.4	1.4	6.3
Cc1ccc(C(=O)NCCN2C3=NC[C@H](C(C)C)N3C[C@H]2Cc2ccc(O)cc2)cc1Br	5.1	1.9	-3.0	1.1	0.8	.
Cn1cc(S(=O)(=O)Oc2ccccc2)c(=O)n(C)c1=O	-1.0	0.3	-4.6	1.3	0.9	.
COc1cccc(/C=C/C(=O)OCC(=O)NCCC2=CCCCC2)c1	-7.0	7.2	29.6	18.4	1.4	.
COc1cc(C(=O)Nc2ccc(Br)cc2C(=O)c2cc(OC)c(OC)c(OC)c2)cc(OC)c1OC	9.6	2.8	3.7	2.7	-1.5	.
Cn1c(CSc2nc3ccccc3n2C)nc2ccccc21	4.3	1.9	16.9	4.4	1.2	.
CCOc1nc(-c2ccccc2)ccc1-c1noc(COc2ccccc2)n1	17.5	17.2*	-0.1	4.6	0.6	4.7
CC(C)OC(=O)c1ccc(COC(=O)c2cccc(-c3nnc(-c4ccccc4)o3)c2)cc1	-3.9	12.7*	0.5	12.2	1.4	2.2
CCN(CC)c1nc(SCCOC(=O)Nc2ccccc2)nc(N(CC)CC)n1	35.5	18.0*	11.5	5.3	0.9	8.1

Source: PubChem
